A word on the inhibition: it is the drop in the measured response relative to a control, in per cent.

Data set [1] addresses T1, Guanine nucleotide-binding protein G(q) subunit alpha (Homo sapiens) (UniProt P50148).
T1 sequence (whole entry): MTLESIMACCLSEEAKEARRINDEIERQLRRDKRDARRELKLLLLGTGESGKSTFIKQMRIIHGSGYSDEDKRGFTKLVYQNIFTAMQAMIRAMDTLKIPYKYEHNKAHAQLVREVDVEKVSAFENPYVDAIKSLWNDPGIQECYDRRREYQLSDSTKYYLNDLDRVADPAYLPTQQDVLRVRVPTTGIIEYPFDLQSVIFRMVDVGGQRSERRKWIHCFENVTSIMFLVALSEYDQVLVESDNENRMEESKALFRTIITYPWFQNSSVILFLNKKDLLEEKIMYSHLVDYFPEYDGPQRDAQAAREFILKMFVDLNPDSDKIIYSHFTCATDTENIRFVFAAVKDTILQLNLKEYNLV
Nature of the data set: Binding affinity to Galphaq (unknown origin) expressed in baculovirus-infected insect Hi5 cells assessed as inhibition of BODIPY FL GTPgammaS binding by measuring fluorescence reduction at 30 to 300 uM preincubated for 30 mins followed by BODIPY FL GTPgammaS addition measured for 60 mins by real time nucleotide exchange assay relative to vehicle-treated control. The conditions noted are these: BTI-TN-5B1-4. An outline of the steps:
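Gαq was partially purified from baculovirus-infected Hi5 insect cells (5 × MOI, 48 h). 600 nM protein was preincubated 30 min with compound (DMSO ≤1% v/v final) in 10 mM HEPES, 100 mM NaCl, 5 mM MgCl2, 0.1 mM EDTA, pH 7.4. Exchange was started with 250 nM BODIPY FL GTPγS. Endpoint at 60 min vs vehicle; triplicates, three experiments.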

A further data set deals with HEK293. The data set can be described thus: Cytotoxicity against HEK293 GloSensor cells transfected with Galphai1 coupled with alpha-2 adrenoceptor assessed as effect on cell viability at 10 uM. The format is cell-based. The conditions noted are these: human, hek293, 10 µM.
For data set [2], the target named is Guanine nucleotide-binding protein G(i) subunit alpha-1 (Homo sapiens) (UniProt P63096). Nature of the data set: Binding affinity to human Galphai1 expressed in Escherichia coli BL21 assessed as inhibition of [35S]GTPgammaS binding preincubated for 20 mins followed by [35S]GTPgammaS addition measured for 30 mins by liquid scintillation counting analysis. Type of data set: functional. In a few lines: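 Human Gαi1 was expressed from pPAL7 (Profinity eXact construct) in E. coli BL21 and affinity purified. 100 nM Gαi1 was preincubated 20 min at 24 °C with peptide, then 0.5 μM [35S]GTPγS was added for 30 min at 24 °C, in duplicate. Filtration on nitrocellulose was followed by washes in cold Tris/MgCl2/EDTA buffer pH 7.4 and scintillation counting. Nonspecific binding was taken with 100 μM GTPγS; results are percent of specific binding without peptide.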
Chain of Guanine nucleotide-binding protein G(i) subunit alpha-1 (Homo sapiens) (P63096 whole entry): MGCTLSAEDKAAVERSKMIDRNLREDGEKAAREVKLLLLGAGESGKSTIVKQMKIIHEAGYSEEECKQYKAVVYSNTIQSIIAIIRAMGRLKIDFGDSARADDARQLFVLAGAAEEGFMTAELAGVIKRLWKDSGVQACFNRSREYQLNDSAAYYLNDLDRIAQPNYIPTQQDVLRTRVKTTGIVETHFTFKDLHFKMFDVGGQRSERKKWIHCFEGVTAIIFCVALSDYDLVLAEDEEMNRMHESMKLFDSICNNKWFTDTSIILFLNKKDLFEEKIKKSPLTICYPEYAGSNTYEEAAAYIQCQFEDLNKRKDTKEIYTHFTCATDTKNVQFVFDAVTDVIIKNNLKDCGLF
In general terms: Binding of GTPγS marks nucleotide exchange on a G protein.

The source made the active and inactive calls. The rule behind the calls is not given here. Peptide text beside a SMILES is read from it.

As for `Cc1cccc(N[C@@]2(C(F)(F)F)NC(c3ccccc3)=NC2=O)n1`, in data set [1], the inhibition was 25%.

Consider `SC1=C2CCCCC2=[N+](C[C@@H]2CCCO2)[C@@H](c2ccccc2)N1`, for which the inhibition in data set [1] is less than 10%.

`CCC[C@H]1C[C@](C)(C(=O)CNc2ccccn2)OC1=O`: the inhibition in data set [1] was less than 10%.

For the compound `CC(=O)C1=C(C)NC(C(C#N)C#N)=C(C#N)[C@H]1c1ccccc1`, the inhibition in data set [1] was 40%.

With `CC(=O)/C(=C(\C)O)[C@@H]1c2ccccc2O[C@H](C(F)(F)F)[C@@H]1[N+](=O)[O-]`, in data set [1], the inhibition worked out at 35%.

Regarding `C1=C(/N=C/c2ccccc2)[N+](Cc2ccccc2)=CCO1`, the inhibition in data set [1] is less than 10%.

Consider `C/C(=N\c1ccc(O)cc1)c1sc2ccccc2c1O`, for which the inhibition in data set [1] is less than 10%.

As for `O=[N+]([O-])[C-](/C=N/C1CCCCC1)/C=N/C1CCCCC1`, the Activity entry in the data set with HEK293 is “Non-toxic”. In addition, the inhibition in data set [1] was determined as 32%.

Regarding `CC1=CC(C)(C)NC(Nc2nc(-c3ccccc3)c3ccccc3n2)=N1`, the Activity entry in the data set with HEK293 was “Toxic”. Further, in data set [1], the inhibition is less than 10%.

As to `Cc1nc(NC(=O)NCCC2=CSC3=NCCCN23)nn1C`, in data set [1], the inhibition was 27%.

`CSCC[C@H](NC(=O)[C@H](CCCNC(=N)N)NC(=O)[C@H](CCCCN)NC(=O)[C@H](CO)NC(=O)[C@H](CCC(N)=O)NC(=O)[C@H](CO)NC(=O)[C@H](CCCCN)NC(=O)[C@H](C)NC(=O)[C@H](CC(C)C)NC(=O)[C@H](CC(C)C)NC(=O)[C@H](CC(=O)O)NC(=O)[C@H](Cc1ccccc1)NC(=O)[C@H](Cc1ccccc1)NC(=O)[C@H](CC(=O)O)NC(=O)[C@H](CCC(=O)O)NC(=O)[C@H](CCC(=O)O)NC(=O)CNC(=O)[C@H](CCSC)NC(=O)[C@@H](N)[C@@H](C)O)C(=O)N[C@@H](CC(=O)O)C(=O)N[C@@H](CC(=O)O)C(=O)N[C@@H](CCC(N)=O)C(=O)N[C@@H](CCCNC(=N)N)C(=O)N[C@H](C(=O)N[C@@H](CC(=O)O)C(=O)N[C@@H](CC(C)C)C(=O)N[C@@H](C)C(=O)N[C@@H](CCCCN)C(N)=O)C(C)C` (H-TMGEEDFFDLLAKSQSKRMDDQRVDLAK-NH2): the inhibition entry in data set [2] was “Active”.

For `CCc1ccc2c(C)nc(NC3=NC(C)(C)CC(C)=N3)nc2c1`, in the data set with HEK293, the Activity result is listed as “Non-toxic”. Besides, the inhibition in data set [1] was determined as 50%.

These data come from ChEMBL document CHEMBL3286169, “Development of inhibitors of heterotrimeric Gαi subunits” (Bioorg Med Chem, 2014).
